PMC2195906 (The Journal of Experimental Medicine, 2001)
“Also recorded” adds a separate entry of the source. Values belong to the compound of their own block, whether it stands above or below them. Ends that are not written are not given here. * marks the point of attachment. Biotin = O=C1N[C@H]2[C@H](CS[C@H]2CCCCC(=O)*)N1

Legend:
[1] = system: purified mitochondria, inner membrane; assay: Respirometry: NADH-dependent oxygen consumption; format: biochemical, mouse; conditions: Bcl-2 0.8 μM pretreated 10 min; other agents added; Fig. 5 A, 6 B
How it was run: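 Oxygen uptake was recorded by Clark electrode at 37°C (mannitol/KCl/MgCl2/BSA/KH2PO4 medium, pH 7.4) after 2 mM NADH and 1 μM peptide, with rotenone added to test sensitivity; rates are in nmol O2/min/mg protein. For inhibitor tests, mitochondria were pretreated 10 min with 0.8 μM Bcl-2 or 10 μM BA before succinate plus CCCP or NADH. In the kinetics, 15 μM cytochrome c oxidation was followed in parallel, with 100% set by 2.5 mM laurylmaltoside.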

ANT [2] = conditions: ref 8 26 28 40; cited from earlier work
[3] = system: purified mitochondria (ΔΨm); assay: ΔΨm dissipation in purified mitochondria, effect of inhibitors; format: biochemical, mouse; conditions: for protection against Vpr-induced inner MMP (in words): purified mitochondria, Fig. 6 B–E
[4] = Binding of FITC–Vpr52-96 to purified mitochondria; design: species or system mouse; conditions: for effect on binding of Vpr52-96 to purified mitochondria: 10 min preincubation with inhibitors, Fig. 7 B
ANT proteoliposomes [5] = assay: Binding of FITC-labeled Vpr52-96 to ANT proteoliposomes; design: species or system rat; conditions: FITC–Vpr52-96 (2 μM in Fig. 2 B); BA 50 μM; Bcl-2 800 nM preincubated (Fig. 8 B)
How it was run: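 ANT was purified from rat heart mitochondria (Triton X-100 extraction, hydroxyapatite, then cation-exchange with a 0–1 M NaCl gradient) and reconstituted at 0.1 mg/ml into phosphatidylcholine/cardiolipin liposomes, then dialysed overnight at 4°C. Proteoliposomes were exposed 30 min to FITC-peptide in 125 mM sucrose/10 mM Hepes pH 7.4, ultracentrifuged (290,000 g, 45 min, 10°C) and read by flow cytometry. Inhibitors were preincubated and washed out; mean ± SD, n = 3.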

VDAC = conditions: sucrose or cytochrome c, in vitro; ref 9 44; cited from earlier work
ANT [6] = biological target: T1, ANT (Rattus norvegicus, UniProt Q05962); assay: Planar lipid bilayers, single channel level, Vpr52-96 plus ANT; format: biochemical; conditions: +75 mV
T1 sequence (Q05962 1-298): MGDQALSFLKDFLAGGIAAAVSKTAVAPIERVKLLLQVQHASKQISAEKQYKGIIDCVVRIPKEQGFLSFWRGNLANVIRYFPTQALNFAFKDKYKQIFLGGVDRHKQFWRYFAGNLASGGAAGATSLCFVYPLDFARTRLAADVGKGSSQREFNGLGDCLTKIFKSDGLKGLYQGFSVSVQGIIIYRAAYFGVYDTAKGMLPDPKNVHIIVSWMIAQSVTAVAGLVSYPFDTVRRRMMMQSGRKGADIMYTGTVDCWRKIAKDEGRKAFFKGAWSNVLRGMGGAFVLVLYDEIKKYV
How it was run: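 Rat heart mitochondrial ANT, purified via subtilisin treatment, Triton X-100 solubilization, hydroxyapatite and SP column (0–1 M NaCl). Proteins held 30 min RT with 1 mM CaCl2, 40 μM atractyloside or control electrolyte, mixed with dried lipid (60 μg protein/mg lipid), detergent removed by beads. Tip-dip bilayers, symmetric 100 mM KCl, 2 mM MgCl2, 10 mM Hepes pH 7.4.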

COS cells = assay: ΔΨm dissipation in microinjected COS cells; format: cell-based
How it was run: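 COS cells grown in DMEM Glutamax with Hepes, antibiotics and 10% FCS on a premarked coverslip area (>200 cells per experiment). Cells were injected into the cytoplasm (200 hPa, 0.5 s) with PBS pH 7.2, recombinant human Bcl-2 (residues 1–218; 10 μM in the injection solution) or 2 μM König's polyanion.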

Vpr52-96–ANT interaction = format: binding, rat; conditions: native purified ANT; Fig. 8 A; X ± SD, n = 3
isolated mitochondria = assay: Ultrastructure: swelling of isolated mitochondria; format: biochemical, mouse; conditions: Fig. 6 C
ANT [7] = biological target: T1, ANT; assay: Plasmon resonance; format: binding; conditions: for sensorgram: increase of binding as a function of time: plasmon resonance, association and dissociation phase, Fig. 1 A; for binding affinity for ANT (in words): surface plasmon resonance, purified detergent-solubilized ANT
ANT [8] = assay: Affinity purification of ANT by biotinylated Vpr52-96 and immunoblot; format: binding, mouse; conditions: Fig. 7 C
ANT proteoliposomes [9] = assay: Pore-opening assay: 4-MUP release from ANT proteoliposomes; format: biochemical, rat; conditions: peptides 1 μM, 60 min, Atr 200 μM = 100%, Fig. 2 C
How it was run: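 ANT purified from rat heart mitochondria, reconstituted into PC/cardiolipin liposomes, sonicated on ice with 1 mM 4-MUP/10 mM KCl, gel-filtered. Diluted in 10 mM Hepes, 125 mM saccharose pH 7.4, peptide 1 h RT; inhibitors added 30 min earlier. Alkaline phosphatase (0.5 mM MgCl2) 15 min 37°C, stopped at pH 10. 4-MU fluorescence 360/450 nm. Release = % of atractyloside response after untreated background subtraction; n = 3, SD.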

[10] = system: purified mitochondria (respiratory control); assay: Respiratory control; format: biochemical, mouse; conditions: 1 μM Vpr-derived peptides, 10 min
How it was run: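 Clark-electrode oxygraphy at 37°C in 0.3 M mannitol, 10 mM KCl, 5 mM MgCl2, 1 mg/ml BSA, 10 mM KH2PO4, pH 7.4. Purified mitochondria were pretreated 10 min with 1 μM peptide; succinate oxidation was followed with sequential ADP, oligomycin and CCCP additions. Mean of three determinations.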

recombinant VDAC = assay: Plasmon resonance: binding to recombinant VDAC; conditions: control experiments, VDAC concentrations up to 10 μM
[11] = biological target: biotin–Vpr52-96 (synthetic peptide, COOH-terminal moiety of HIV-1 viral protein R) (HIV-1) (UniProt P69726); assay: SPR

Compound: Nc1ncnc2c1ncn2[C@@H]1O[C@H](COP(=O)(O)OP(=O)(O)O)[C@@H](O)[C@H]1O [ADP, reference compound]
- effect on Vpr-induced NADH-dependent oxygen consumption [1]: strongly inhibited the Vpr-dependent, NADH-stimulated oxygen consumption

Compound: C=C1[C@@H]2CC[C@H]3[C@]4(C)C[C@H](O[C@@H]5O[C@H](CO)[C@@H](OS(=O)(=O)O)[C@H](OS(=O)(=O)O)[C@H]5OC(=O)CC(C)C)C[C@@H](C(=O)O)[C@H]4CC[C@]3(C2)[C@H]1O [Atr, atractyloside, reference compound]
- effect on ANT pore formation (ANT [2]): cause ANT (which normally is a strictly specific ADP/ATP antiporter) to form a nonspecific pore

Compound: CO[C@H](C/C=C\C=C\CC/C=C/C[C@H](C)/C=C/C(=C\C(=O)O)CC(=O)O)/C(C)=C\C=C(/C)C(=O)O [BA, bongkrekic acid]
- protection against Vpr-induced inner MMP (in words) [3]: also inhibited the manifestations of inner MMP
- effect on binding of Vpr52-96 to purified mitochondria [4]: partially reduced; also recorded: reduces the binding of Vpr to mitochondria to some extent
- effect on Vpr binding to ANT proteoliposomes (ANT proteoliposomes [5]): inhibited

Compound: C=C(C)[C@H]1Cc2c(ccc3c2O[C@@H]2COc4cc(OC)c(OC)cc4[C@@H]2C3=O)O1 [rotenone, reference compound]
- effect on Vpr-induced NADH-dependent oxygen consumption [1]: fully sensitive to rotenone

- conductance of Vpr52-96–ANT channels in presence of Bax (ANT [6]; Vpr52-96 plus ANT plus Bax 0.4:1:0.3 nM, mean value): 245 ± 2 pS
Compound: Bax: proapoptotic Bcl-2 family protein
- effect on ANT pore formation (ANT [2]): cause ANT (which normally is a strictly specific ADP/ATP antiporter) to form a nonspecific pore
- effect on permeabilization of VDAC-containing liposomes (VDAC): enhanced by Bax

- effect on Vpr binding to ANT proteoliposomes (ANT proteoliposomes [5]): reduced
Compound: Bcl-2: recombinant human Bcl-2 (amino acids 1–218)
- effect on Vpr-induced NADH-dependent oxygen consumption [1]: inhibited the Vpr-mediated inner MMP to NADH
- inhibition of Vpr-induced ΔΨm loss in purified mitochondria ([3]; Bcl-2 preincubation (0.8 μM), Fig. 6 D, E): ~70%
- protection against Vpr-induced inner MMP (in words) [3]: protect mitochondria against Vpr-induced MMP
- effect on permeabilization of VDAC-containing liposomes (VDAC): inhibited by Bcl-2
- inhibition of Vpr-induced ΔΨm loss in intact cells (COS cells; 10 μM recombinant human Bcl-2 microinjected, 1 μM Vpr52-96, 3 h): ≥ 95%
- cells with ΔΨm reduction, inhibitor-injected (COS cells; Bcl-2-injected (10 μM), 1 μM Vpr52-96, 3 h): Less than 5%
- effect of Bcl-2 proteins on Vpr52-96 binding to soluble ANT (Vpr52-96–ANT interaction): reduces the ANT–Vpr interaction; also recorded: reduced Vpr52-96 binding to soluble; also recorded: inhibits binding of Vpr52-96 to ANT
- inhibition of Vpr-induced matrix swelling (isolated mitochondria; Bcl-2 preincubation): ~50%
- effect on Vpr52-96-induced matrix swelling (in words) (isolated mitochondria): strongly reduced the Vpr52-96–induced matrix swelling
- effect on binding of Vpr52-96 to purified mitochondria [4]: failed to impair the binding of Vpr52-96 to purified mitochondria; also recorded: not affected
- effect on formation of Vpr52-96–induced channels in ANT-containing lipid bilayers (ANT [6]; Vpr52-96 plus ANT plus Bcl-2 0.4:1:1 nM, Fig. 8 C): suppresses channel formation by the ANT–Vpr complex; also recorded: abolished the formation of Vpr52-96–induced channels

Compound: FITC-labeled Vpr52-96: FITC-labeled Vpr52-96 (DTWAGVEAIIRILQQLLFIHFRIGCRHSRIGVTRQRRARNGASRS; also: FITC label, position not given here)
- binding of FITC-labeled Vpr52-96 to intact mitochondria ([4]; 0.5 μM FITC–Vpr52-96, Fig. 7 A): rapidly bound to intact mitochondria and then provoked ΔΨm loss

Compound: HWWRAESDEARRCYNDPKCCDFVTNR [irrelevant control (Co.), reference compound]
- sensorgram: increase of binding as a function of time (ANT [7]): Only the sensorgram of the interaction with Vpr52-96 exhibits an increase of binding

Compound: König's polyanion [PA10]
- protection against Vpr-induced inner MMP (in words) [3]: also inhibited the manifestations of inner MMP
- effect on Vpr action on intact cells (in words) (COS cells; 2 μM PA10 microinjected, 1 μM Vpr52-96, 3 h): also inhibited the effect of Vpr52-96 on intact cells
- effect on Vpr52-96-mediated purification of ANT, intact mitochondria (ANT [8]; 5 μM biotinylated Vpr52-96, 30 min RT, lysed after incubation): fully abolished
- effect on Vpr52-96-mediated purification of ANT, Triton-solubilized mitochondria (ANT [8]; mitochondria lysed before incubation with 5 μM biotinylated Vpr52-96): did not affect
- effect on binding of Vpr52-96 to purified mitochondria [4]: completely abolished; also recorded: completely blocks the binding of Vpr52-96 to intact mitochondria

Compound: Vpr1-51: NH2-terminal moiety of Vpr
- permeabilization of ANT proteoliposomes (ANT proteoliposomes [9]): but not the NH2-terminal moiety of Vpr [Vpr1-51]
- effect on RC (in words) [10]: but not Vpr1-51

Compound: Vpr52-96[R73A,80A] (Biotin-DTWAGVEAIIRILQQLLFIHFAIGCRHSAIGVTRQRRARNGASRS)
- sensorgram: increase of binding as a function of time (ANT [7]): Only the sensorgram of the interaction with Vpr52-96 exhibits an increase of binding
- specific binding to VDAC (recombinant VDAC): without any difference between Vpr52-96 and Vpr52-96[R73A, 80A] and without detectable saturation

Compound: Vpr: Vpr added extracellularly to intact cells; Fig. 6 A legend gives 1 μM Vpr52-96
- vehicle-microinjected cells with complete ΔΨm dissipation (COS cells; 1 μM Vpr52-96 (Fig. 6 A), 3 h, n = 3): 61 ± 8%

Compound: adenine nucleotide translocator (ANT) purified from rat heart mitochondria (from UniProt Q05962 1-298) (natural protein)
- Kd [11]: 9.7 nM

Compound: biotin–Vpr52-96: NH2-terminally biotinylated Vpr52-96 (Biotin-DTWAGVEAIIRILQQLLFIHFRIGCRHSRIGVTRQRRARNGASRS)
- binding affinity for ANT (in words) (ANT [7]): affinity in the nanomolar range

- binding affinity for ANT (in words) (ANT [7]): to a far lesser extent
Compound: biotin–Vpr52-96[R73,80A]: mutated biotin–Vpr52-96[R73,80A], immobilized on biosensor chip (Biotin-DTWAGVEAIIRILQQLLFIHFAIGCRHSAIGVTRQRRARNGASRS)

- effect on binding of Vpr52-96 to purified mitochondria [4]: not affected
Compound: cyclosporin A [CsA]
- protection against Vpr-induced inner MMP (in words) [3]: also inhibited the manifestations of inner MMP
